Assays:
[1] = target: T1, UDP-glucose 6-dehydrogenase (Rattus norvegicus, UniProt O70199); test: Inhibition of UDPGDH in rat hepatocytes after 20 to 120 secs by UV/Vis spectrophotometric analysis; assay type: cell-based
T1 sequence (O70199 whole entry): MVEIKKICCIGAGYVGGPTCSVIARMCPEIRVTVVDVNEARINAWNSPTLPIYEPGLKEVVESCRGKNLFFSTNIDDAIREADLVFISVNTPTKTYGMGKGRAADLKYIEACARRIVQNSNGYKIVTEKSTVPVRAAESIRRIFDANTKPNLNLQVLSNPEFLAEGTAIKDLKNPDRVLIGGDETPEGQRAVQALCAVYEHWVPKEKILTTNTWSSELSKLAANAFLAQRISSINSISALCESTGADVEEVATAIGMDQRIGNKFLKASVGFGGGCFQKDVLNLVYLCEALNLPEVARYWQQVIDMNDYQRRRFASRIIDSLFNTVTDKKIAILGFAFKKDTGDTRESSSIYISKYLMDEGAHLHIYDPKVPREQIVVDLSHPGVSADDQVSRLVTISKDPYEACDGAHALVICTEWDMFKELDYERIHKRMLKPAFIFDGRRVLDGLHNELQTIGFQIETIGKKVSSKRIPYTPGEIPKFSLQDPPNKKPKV
Method in brief: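 Purified UDPGDH (0.1 unit/mL) was assayed spectrophotometrically at 340 nm and 25 °C in 150 mM Gly-Gly with saturating 3 mM NAD+. UDPG was varied (0.1, 0.05, 0.025, 0.02 mM) at several inhibitor concentrations. After 2 min thermal equilibration, the initial absorbance-versus-time rate was recorded. Runs were in triplicate; averaged slopes were plotted to derive inhibition values.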

[2] = tested on: REH; test: Cytotoxicity against human REH cells assessed as reduction in cell viability […] by Alamar Blue assay; assay type: functional, cell-based
[3] = target: T2, UDP-glucuronosyltransferase 1A1 (Rattus norvegicus, UniProt Q64550); test: Inhibition of UGT1A in rat hepatocytes preincubated for 2 mins followed by UDPGA addition measured after 45 mins by HPLC analysis; assay type: ADME, cell-based
T2 sequence (Q64550 whole entry): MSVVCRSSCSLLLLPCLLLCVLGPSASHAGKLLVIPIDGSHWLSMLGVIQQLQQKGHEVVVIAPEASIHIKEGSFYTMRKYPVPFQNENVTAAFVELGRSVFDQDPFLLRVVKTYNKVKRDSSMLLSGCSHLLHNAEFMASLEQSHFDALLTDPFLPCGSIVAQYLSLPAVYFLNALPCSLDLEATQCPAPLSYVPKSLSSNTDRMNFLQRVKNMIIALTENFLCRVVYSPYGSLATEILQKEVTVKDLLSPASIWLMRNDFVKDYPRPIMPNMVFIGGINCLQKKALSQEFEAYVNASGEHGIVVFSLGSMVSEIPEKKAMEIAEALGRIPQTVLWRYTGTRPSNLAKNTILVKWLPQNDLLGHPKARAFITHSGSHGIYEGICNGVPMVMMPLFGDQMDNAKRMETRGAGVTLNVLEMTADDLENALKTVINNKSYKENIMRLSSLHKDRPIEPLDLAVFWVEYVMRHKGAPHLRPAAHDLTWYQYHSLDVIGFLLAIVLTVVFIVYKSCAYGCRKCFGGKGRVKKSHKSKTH
Method in brief: (§1)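 Rat liver microsomes (100 µg protein/mL) were used, with alamethicin 22 µg/mL, bilirubin 10 µM and MgCl2 0.88 mM in 50 mM potassium phosphate pH 7.4, at 37 °C with shaking under minimal light. Purine or no-purine control was preincubated 2 min before UDPGA (3.5 mM) started the reaction. Reactions were stopped with ice-cold methanol containing 200 mM ascorbic acid and centrifuged. Unconjugated bilirubin and mono- and diglucuronides were quantified by gradient HPLC against bilirubin calibration curves over a 45-min time course.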

[4] = target: T3, UDPGDH (UDP-glucose 6-dehydrogenase) (Rattus norvegicus, UniProt O70199); test: Inhibition of UDPGDH in rat hepatocytes assessed as decrease in bilirubin monoglucuronide level at 5 uM preincubated for 2 mins followed by UDPGA addition measured after 45 mins by HPLC analysis relative to control; assay type: cell-based; details: probe bilirubin (readout: bilirubin monoglucuronide level); method in brief: as §1
T3 sequence (O70199 whole entry): T1 sequence (O70199 whole entry)

[5] = target: T3, UDPGDH (UDP-glucose 6-dehydrogenase); test: Inhibition of UDPGDH in rat hepatocytes assessed as decrease in bilirubin diglucuronide level at 5 uM preincubated for 2 mins followed by UDPGA addition measured after 45 mins by HPLC analysis relative to control; assay type: cell-based; details: probe bilirubin (readout: bilirubin diglucuronide level); method in brief: as §1
[6] = target: T1, UDP-glucose 6-dehydrogenase; test: Inhibition of UDPGDH in rat hepatocytes assessed as increase in unconjugated bilirubin level at 5 uM preincubated for 2 mins followed by UDPGA addition measured after 45 mins by HPLC analysis relative to control; assay type: cell-based; set-up: scale not given: the % may be the effect or the level left; details: 0.75 h; method in brief: as §1
[7] = target: T3, UDPGDH (UDP-glucose 6-dehydrogenase); test: Inhibition of UDPGDH in rat hepatocytes assessed as decrease in bilirubin monoglucuronide level at 10 uM preincubated for 2 mins followed by UDPGA addition measured after 45 mins by HPLC analysis relative to control; assay type: cell-based; details: probe bilirubin (readout: bilirubin monoglucuronide level); method in brief: as §1
[8] = target: T3, UDPGDH (UDP-glucose 6-dehydrogenase); test: Inhibition of UDPGDH in rat hepatocytes assessed as decrease in bilirubin diglucuronide level at 10 uM preincubated for 2 mins followed by UDPGA addition measured after 45 mins by HPLC analysis relative to control; assay type: cell-based; details: probe bilirubin (readout: bilirubin diglucuronide level); method in brief: as §1
[9] = target: T1, UDP-glucose 6-dehydrogenase; test: Inhibition of UDPGDH in rat hepatocytes assessed as increase in unconjugated bilirubin level at 10 uM preincubated for 2 mins followed by UDPGA addition measured after 45 mins by HPLC analysis relative to control; assay type: cell-based; set-up: scale not given: the % may be the effect or the level left; details: 0.75 h; method in brief: as §1
[10] = target: T1, UDP-glucose 6-dehydrogenase; test: Inhibition of UDPGDH in rat hepatocytes assessed as decrease in bilirubin diglucuronide level at 5 to 10 uM preincubated for 2 mins followed by UDPGA addition measured after 45 mins by HPLC analysis; assay type: cell-based; details: 0.75 h; method in brief: as §1
[11] = target: T1, UDP-glucose 6-dehydrogenase; test: Inhibition of UDPGDH in rat hepatocytes assessed as decrease in bilirubin diglucuronide level at 10 uM after 45 mins in presence of UDPGA by HPLC analysis; assay type: cell-based; details: 0.75 h; method in brief: as §1
[12] = target: T2, UDP-glucuronosyltransferase 1A1; test: Inhibition of UGT1A in rat hepatocytes assessed as decrease in bilirubin monoglucuronide level at 75 uM preincubated for 2 mins followed by UDPGA addition measured after 45 mins by HPLC analysis; assay type: ADME, cell-based; details: 0.75 h; method in brief: as §1
[13] = target: T2, UDP-glucuronosyltransferase 1A1; test: Inhibition of UGT1A in rat hepatocytes assessed as decrease in bilirubin diglucuronide level at 75 uM preincubated for 2 mins followed by UDPGA addition measured after 45 mins by HPLC analysis; assay type: ADME, cell-based; details: 0.75 h; method in brief: as §1
[14] = target: T2, UDP-glucuronosyltransferase 1A1; test: Inhibition of UGT1A in rat hepatocytes assessed as increase in unconjugated bilirubin level at 75 uM preincubated for 2 mins followed by UDPGA addition measured after 45 mins by HPLC analysis; assay type: ADME, cell-based; details: 0.75 h; method in brief: as §1
[15] = target: T1, UDP-glucose 6-dehydrogenase; test: Inhibition of UDPGDH in rat hepatocytes assessed as decrease in bilirubin monoglucuronide level at 10 uM preincubated for 2 mins followed by UDPGA addition measured after 45 mins in presence of regorafenib by HPLC analysis; assay type: cell-based; details: 0.75 h
[16] = target: T1, UDP-glucose 6-dehydrogenase; test: Inhibition of UDPGDH in rat hepatocytes assessed as decrease in bilirubin diglucuronide level at 10 uM preincubated for 2 mins followed by UDPGA addition measured after 45 mins in presence of regorafenib by HPLC analysis; assay type: cell-based; details: 0.75 h
[17] = target: T2, UDP-glucuronosyltransferase 1A1; test: Inhibition of UGT1A in rat hepatocytes assessed as decrease in bilirubin monoglucuronide level at 10 uM after 45 mins in presence of UDPGA by HPLC analysis; assay type: ADME, cell-based; details: 0.75 h; method in brief: as §1
[18] = target: T4, UGT1A (UDP-glucuronosyltransferase 1A1) (Rattus norvegicus, UniProt Q64550); test: Inhibition of UGT1A in rat hepatocytes assessed as decrease in bilirubin diglucuronide level at 10 uM preincubated for 2 mins followed by UDPGA addition measured after 45 mins by HPLC analysis relative to control; assay type: ADME, cell-based; details: probe bilirubin (readout: bilirubin diglucuronide level); method in brief: as §1
T4 sequence (Q64550 whole entry): T2 sequence (Q64550 whole entry)

[19] = target: T4, UGT1A (UDP-glucuronosyltransferase 1A1); test: Inhibition of UGT1A in rat hepatocytes assessed as decrease in bilirubin monoglucuronide level at 10 uM preincubated for 2 mins followed by UDPGA addition measured after 45 mins by HPLC analysis relative to control; assay type: ADME, cell-based; details: probe bilirubin (readout: bilirubin monoglucuronide level); method in brief: as §1
[20] = target: T2, UDP-glucuronosyltransferase 1A1; test: Inhibition of UGT1A in rat hepatocytes assessed as decrease in bilirubin diglucuronide level at 10 uM after 45 mins in presence of UDPGA by HPLC analysis; assay type: ADME, cell-based; details: 0.75 h; method in brief: as §1
[21] = target: T3, UDPGDH (UDP-glucose 6-dehydrogenase); test: Inhibition of UDPGDH in rat hepatocytes assessed as decrease in bilirubin monoglucuronide level at 50 uM preincubated for 2 mins followed by UDPGA addition measured after 45 mins by HPLC analysis relative to control; assay type: cell-based; details: probe bilirubin (readout: bilirubin monoglucuronide level); method in brief: as §1
[22] = target: T3, UDPGDH (UDP-glucose 6-dehydrogenase); test: Inhibition of UDPGDH in rat hepatocytes assessed as decrease in bilirubin diglucuronide level at 50 uM preincubated for 2 mins followed by UDPGA addition measured after 45 mins by HPLC analysis relative to control; assay type: cell-based; details: probe bilirubin (readout: bilirubin diglucuronide level); method in brief: as §1
[23] = target: T3, UDPGDH (UDP-glucose 6-dehydrogenase); test: Inhibition of UDPGDH in rat hepatocytes assessed as increase in unconjugated bilirubin level at 25 uM preincubated for 2 mins followed by UDPGA addition measured after 45 mins by HPLC analysis relative to control; assay type: cell-based; details: probe bilirubin (readout: unconjugated bilirubin level); method in brief: as §1
[24] = target: T3, UDPGDH (UDP-glucose 6-dehydrogenase); test: Inhibition of UDPGDH in rat hepatocytes assessed as decrease in bilirubin monoglucuronide level at 25 uM preincubated for 2 mins followed by UDPGA addition measured after 45 mins by HPLC analysis relative to control; assay type: cell-based; details: probe bilirubin (readout: bilirubin monoglucuronide level); method in brief: as §1
[25] = target: T3, UDPGDH (UDP-glucose 6-dehydrogenase); test: Inhibition of UDPGDH in rat hepatocytes assessed as decrease in bilirubin diglucuronide level at 25 uM preincubated for 2 mins followed by UDPGA addition measured after 45 mins by HPLC analysis relative to control; assay type: cell-based; details: probe bilirubin (readout: bilirubin diglucuronide level); method in brief: as §1

Oc1nc2c(S)ncnc2[nH]1
Ki [1]: 14 µM
IC50 [2]: 9.91 µM
Ki [3]: > 100 µM

Sc1ncnc2[nH]c(Br)nc12
Ki [1]: 192 µM
IC50 [2]: 9.54 µM

O=c1[nH]c(=S)c2[nH]c(=O)[nH]c2[nH]1
Ki [1]: 7 µM
IC50 [2]: > 10 µM
Ki [3]: > 100 µM
inhibition at 0.75 h, 5 µM [4]: 71%
inhibition at 0.75 h, 5 µM [5]: 76%
Activity [6]: 31%
inhibition at 0.75 h, 10 µM [7]: 81%
inhibition at 0.75 h, 10 µM [8]: 86%
Activity [9]: 42%
inhibition (INH) [10]: Active
inhibition (INH) [11]: Not Active
inhibition (INH) [12]: Not Active
inhibition (INH) [13]: Not Active
inhibition (INH) [14]: Not Active
inhibition (INH) [15]: Active
inhibition (INH) [16]: Active

CNC(=O)c1cc(Oc2ccc(NC(=O)Nc3ccc(Cl)c(C(F)(F)F)c3)c(F)c2)ccn1 [REGORAFENIB]
inhibition (INH) [17]: Active
inhibition at 0.75 h, 10 µM [18]: 96%
inhibition at 0.75 h, 10 µM [19]: 89%
inhibition (INH) [20]: Active

Sc1ncnc2nc[nH]c12 [MERCAPTOPURINE ANHYDROUS]
Ki [1]: 288 µM
IC50 [2]: 2.94 µM
Ki [3]: > 100 µM
inhibition at 0.75 h, 50 µM [21]: 28%
inhibition at 0.75 h, 50 µM [22]: 26%
inhibition (INH) [10]: Active
inhibition (INH) [12]: Not Active
inhibition (INH) [13]: Not Active
inhibition (INH) [14]: Not Active
inhibition at 0.75 h, 25 µM [23]: 19%
inhibition at 0.75 h, 25 µM [24]: 19%
inhibition at 0.75 h, 25 µM [25]: 12%

Fc1nc2c(S)ncnc2[nH]1
Ki [1]: 215 µM
IC50 [2]: 4.71 µM

Sc1ncnc2[nH]c(Cl)nc12
Ki [1]: 163 µM
IC50 [2]: 3.95 µM

COc1cccc2c1C(=O)c1c(O)c3c(c(O)c1C2=O)C[C@@](O)(C(=O)CO)C[C@@H]3O[C@H]1C[C@H](N)[C@H](O)[C@H](C)O1 [DOXORUBICIN]
IC50 [2]: 0.285 µM

O=c1[nH]c(=S)c2nc[nH]c2[nH]1
Ki [1]: 54 µM
IC50 [2]: > 10 µM
Ki [3]: > 100 µM

Reference: ChEMBL document CHEMBL4316581, “Efforts in redesigning the antileukemic drug 6-thiopurine: decreasing toxic side effects while maintaining efficacy” (Medchemcomm, 2019)
